The text below walks through data of article PMC4121111 (Clinical cancer research : an official journal of the …, 2014).

The test system of series [1] is GRPR. Conditions: cited from earlier work.
The target of series [2] is T1, GRPR (Homo sapiens, UniProt P30550). Nature of the series: Cell binding study by FACS, PC3 cells. The series is classed as cell-based. The settings on record: 3×10^5 cells, 3 pmoles agent in PBS, 15 min, 4 °C, triplicates. Put shortly:
(§1)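 Cell lines came from ATCC and were grown per supplier instructions. 3×10^5 cells were incubated with 3 pmoles dye-peptide conjugate in PBS for 15 min at 4 °C, and cell fluorescence was measured. A scrambled-peptide conjugate served as control. For PC3 only, specificity was tested by co-incubation with bombesin (1.5×10−11 to 1.5×10−8 moles). Triplicates.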

For series [3], the target named is T1, GRPR. Kind of series: Cell binding study by FACS, LNCaP cells. It counts as cell-based. The settings on record: 3×10^5 cells, 3 pmoles agent in PBS, 15 min, 4 °C, triplicates. The essentials: as §1
Background: In flow cytometry, cells or beads pass a laser one at a time.

Series [4] in a line: Blood metabolism in living mice. The series is classed as in vivo.
The target in series [5] is GRPR in PC3 tumors (Homo sapiens, UniProt P30550). Nature of the series: Photoacoustic imaging of GRPR in PC3 tumors in mice. It counts as in vivo. Conditions: 30 to 60 minutes post injection of 10 nmol. The essentials:
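Eight-week-old male nude mice carried flank PC3 xenografts (3 million cells, tumors 0.5–0.7 cm). Imaging used photoacoustic CT at 750 nm (100 views, 100 pulses/view) before and 30 and 60 min after tail-vein injection of 10 nmol agent in 200 µL PBS pH 7.4. The scrambled-peptide control group had n=4 and the active group n=6. 3D filtered back-projection; standard deviation.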

T1 sequence (P30550 whole entry): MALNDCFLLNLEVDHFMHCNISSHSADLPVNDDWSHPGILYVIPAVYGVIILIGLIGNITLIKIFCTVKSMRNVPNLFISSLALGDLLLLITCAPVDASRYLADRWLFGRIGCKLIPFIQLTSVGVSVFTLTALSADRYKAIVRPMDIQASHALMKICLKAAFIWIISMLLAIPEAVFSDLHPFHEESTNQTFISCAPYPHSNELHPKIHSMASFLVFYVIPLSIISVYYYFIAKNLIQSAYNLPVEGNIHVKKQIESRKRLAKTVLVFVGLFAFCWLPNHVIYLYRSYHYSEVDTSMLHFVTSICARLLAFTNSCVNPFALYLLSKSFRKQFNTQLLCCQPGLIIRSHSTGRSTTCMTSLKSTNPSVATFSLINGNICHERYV
GRPR in PC3 tumors, sequence (P30550 whole entry): as above

dFQWAVGHStaL-NH2: in series [1], the binding affinity result was “high affinity binding” and the functional activity result was “antagonist activity”.

Turning to GGGHdFGWStaAQLV-NH2 [CAA3G-740], the “binding to PC3 cells (cell fluorescence)” value in series [2] is “did not show appreciable binding”.

Turning to GGGdFQWAVGHStaL-NH2 [AA3G-740], the “binding to PC3 cells (cell fluorescence)” value in series [2] is “intense labeling”. In series [3], the “binding to LNCaP cells (cell fluorescence)” value was “minimal binding”. For the same substance, the blood lifetime entry in series [4] was “short blood lifetime”. For the same substance, in series [4] (HPLC), the “level present in blood at 60 minutes postinjection” value is recorded as “low level”. Moreover, the “composition in mouse blood at 30 minutes post injection (HPLC)” value in series [4] (blood, 30 minutes post injection, HPLC, three mice) is “major peak observed in blood at 30 minutes post injection was of the parent”. Moreover, in series [4] (blood, 30 minutes postinjection, HPLC), the “proteolysis in mouse blood” value is recorded as “no indication of proteolysis”. Also, the “composition in mouse blood at one hour post injection (HPLC)” value in series [4] (blood, 60 minutes post injection, HPLC) is “intact agent was still the major component”. Besides, the “course of tumor photoacoustic signal over time” value in series [5] is given as “increased over time”.
